Here are results for 2 compounds from ChEMBL document CHEMBL1122788, “Quantitative relationships between alpha-adrenergic activity and binding affinity of alpha-adrenoceptor agonists and antagonists” (J Med Chem, 1984).

Assay [1] deals with T1, Adrenergic receptor alpha-1 (Rattus norvegicus, UniProt P15823+P23944+P43140).
T1 sequence (P15823 whole entry): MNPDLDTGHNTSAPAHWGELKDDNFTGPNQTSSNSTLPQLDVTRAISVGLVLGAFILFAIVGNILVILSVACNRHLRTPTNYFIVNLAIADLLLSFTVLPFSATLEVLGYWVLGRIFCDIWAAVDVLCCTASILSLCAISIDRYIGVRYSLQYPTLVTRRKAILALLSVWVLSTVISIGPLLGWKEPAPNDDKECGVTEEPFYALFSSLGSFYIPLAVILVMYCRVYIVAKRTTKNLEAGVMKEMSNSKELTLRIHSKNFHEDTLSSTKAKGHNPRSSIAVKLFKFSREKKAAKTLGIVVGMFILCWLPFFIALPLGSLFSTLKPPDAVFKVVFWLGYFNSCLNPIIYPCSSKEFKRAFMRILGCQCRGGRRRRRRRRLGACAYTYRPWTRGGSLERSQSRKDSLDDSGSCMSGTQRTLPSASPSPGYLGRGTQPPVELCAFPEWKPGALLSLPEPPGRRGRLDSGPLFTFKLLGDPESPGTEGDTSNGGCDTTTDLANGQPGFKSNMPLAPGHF
T1 sequence (P23944 whole entry): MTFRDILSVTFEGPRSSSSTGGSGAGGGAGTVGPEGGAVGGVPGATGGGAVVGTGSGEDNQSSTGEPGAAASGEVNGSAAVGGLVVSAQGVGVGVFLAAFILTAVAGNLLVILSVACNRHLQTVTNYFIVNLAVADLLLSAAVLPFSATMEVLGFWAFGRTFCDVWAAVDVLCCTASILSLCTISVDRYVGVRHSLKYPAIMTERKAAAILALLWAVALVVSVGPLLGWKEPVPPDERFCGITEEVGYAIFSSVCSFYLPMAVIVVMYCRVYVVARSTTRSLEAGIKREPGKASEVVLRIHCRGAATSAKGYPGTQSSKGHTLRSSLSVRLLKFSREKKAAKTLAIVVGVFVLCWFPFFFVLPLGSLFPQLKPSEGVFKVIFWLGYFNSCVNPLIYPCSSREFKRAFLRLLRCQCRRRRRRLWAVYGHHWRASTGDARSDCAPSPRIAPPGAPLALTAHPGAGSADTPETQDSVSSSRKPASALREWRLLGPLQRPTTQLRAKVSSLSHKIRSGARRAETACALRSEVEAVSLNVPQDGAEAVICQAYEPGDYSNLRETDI
T1 sequence (P43140 whole entry): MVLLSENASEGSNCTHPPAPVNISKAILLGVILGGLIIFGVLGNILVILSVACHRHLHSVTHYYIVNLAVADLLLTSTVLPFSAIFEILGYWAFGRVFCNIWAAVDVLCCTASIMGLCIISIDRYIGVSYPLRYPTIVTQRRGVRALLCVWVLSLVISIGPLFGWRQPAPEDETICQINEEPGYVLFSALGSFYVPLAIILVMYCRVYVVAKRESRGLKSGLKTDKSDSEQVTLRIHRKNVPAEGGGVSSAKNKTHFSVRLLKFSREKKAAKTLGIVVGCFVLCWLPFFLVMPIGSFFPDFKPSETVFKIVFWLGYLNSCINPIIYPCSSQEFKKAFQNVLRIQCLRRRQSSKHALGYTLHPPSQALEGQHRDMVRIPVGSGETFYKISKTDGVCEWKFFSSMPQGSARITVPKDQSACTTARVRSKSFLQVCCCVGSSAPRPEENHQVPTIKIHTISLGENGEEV
The experiment in a line: (§1) Inhibition of specific [3H]-prazosin binding (0.2 nM) to rat brain membranes alpha-1 adrenergic receptor. Type of assay: cell membranes, Membrane. An outline of the steps:
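Brain membranes were prepared from male Wistar rats (200–250 g, cerebellum removed) in ice-cold 50 mmol/L Tris-HCl, pH 7.7, with two 50000g spins, and used at 1 mg/mL protein (Lowry). […] Bound label was collected by vacuum filtration and counted. IC50 came from log probit analysis.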

Assay [2] addresses T1, Adrenergic receptor alpha-1. The experiment in a line: Antagonist activity against phenylephrine-induced alpha1- adrenoceptor mediated vasoconstriction in pithed normotensive rats. Type of assay: functional.
The species entered for assay [3] is Oryctolagus cuniculus. The assay can be described thus: Index of alpha1/alpha2 adrenoceptor antagonist selectivity at pre and postsynaptic sites in vitro. Type of assay: functional.
Assay [4] concerns the target Adrenergic receptor alpha-2 (Homo sapiens) (UniProt P08913+P18825+P18089). The conditions noted are these: Oryctolagus cuniculus.
Assay [5] deals with T1, Adrenergic receptor alpha-1. The assay is described as §1. Type of assay: cell membranes, Membrane. An outline of the steps: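 Whole rat brain (minus cerebellum) from male Wistar rats (200–250 g), homogenized in ice-cold 50 mM Tris-HCl pH 7.7 and washed twice at 50000g. Bound ligand was collected by filtration and counted. IC50 was derived by log-probit analysis.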
The source holds these as a separate data set.

Assay [6] shares this target. The experiment in a line: In vivo antagonist activity against (-)-phenylephrine-induced alpha-1 adrenergic receptor mediated vasoconstriction in pithed normotensive rats. Type of assay: functional, organism-based.

As to `C=CCN1Cc2ccccc2-c2ccccc2C1` [AZAPETINE], the IC50 – broadly, the concentration that inhibits the measured activity by half – in assay [1] turned out to be 205 nM. The pA2 (commonly the negative logarithm of the molar antagonist concentration that doubles the agonist concentration needed for the same response) in assay [2] is listed as 6.09. This compound also gave a Selectivity index in assay [3] of 1.08. This compound displayed a pC30 in assay [4] of 5.89.

Compound `CN1C[C@H](C(=O)N[C@]2(C)O[C@@]3(O)[C@@H]4CCCN4C(=O)[C@H](Cc4ccccc4)N3C2=O)C[C@@H]2c3cccc4[nH]cc(c34)C[C@H]21` [DIHYDROERGOTAMINE] yielded an IC50 in assay [5] of 27 nM. Also, the pA2 in assay [6] is 6.68.
